Active and inactive are the calls of the source. The rule behind the calls is not given here.
How the values were obtained:
[1] = system: Trypanosoma brucei brucei; assay: Inhibition of Trypanosoma brucei brucei 427 P1 transporter-mediated [3H]adenosine uptake by fluid scintillation counting in presence of 100 uM adenine
[2] = Inhibition of Trypanosoma brucei brucei 427 P2 transporter-mediated [3H]adenosine uptake by fluid scintillation counting in presence of 100 uM inosine
[3] = system: Trypanosoma brucei rhodesiense; assay: Trypanocidal activity against Trypanosoma brucei rhodesiense STIB 900 […] by reporter dye assay; assay type: functional, organism-based
[4] = system: Plasmodium falciparum; assay: Antiplasmodial activity against chloroquine and pyrimethamine-resistant Plasmodium falciparum K1 […] by reporter dye assay; assay type: functional, organism-based
[5] = system: Trypanosoma cruzi; assay: Trypanocidal activity against Trypanosoma cruzi Tulahuen C4 trypomastigotes infected in mouse macrophage by reporter dye assay; assay type: functional, organism-based
[6] = system: Leishmania donovani; assay: Antileishmanial activity against Leishmania donovani MHOMET-67/L82 amastigotes infected in mouse macrophage by reporter dye assay; assay type: functional, organism-based
[7] = Cytotoxicity against HEK293T cells after 16 hrs by alamar blue staining; assay type: cell-based; conditions: Homo sapiens, HEK-293T
Outline: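 HEK 293T cells were seeded at 3×10^4/well in DMEM with 10% newborn bovine serum, 2 mM L-glutamax and 1% penicillin-streptomycin, and left to adhere for 3 h at 37°C under 5% CO2. Medium with serial drug dilutions (500 to 0.24 μM in the added medium) was then given for 16 h. Resazurin followed for a further 24 h, read by fluorescence (ex 530/em 590 nm). IC50 values came from ≥3 independent experiments.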

[8] = system: L6; assay: Cytotoxicity against rat L6 cells; assay type: cell-based
[9] = system: Leishmania major; assay: Biphasic antileishmanial activity against Leishmania major promastigotes by alamar blue fluorescent dye assay; assay type: functional, organism-based
[10] = system: Trypanosoma brucei brucei; assay: Biphasic antitrypanosomal activity against Trypanosoma brucei brucei s427 by alamar blue fluorescent dye assay; assay type: functional, organism-based
[11] = Inhibition of [3H]hypoxanthine uptake at Trypanosoma brucei brucei 427 H2 transporter expressed in human erythrocytes by fluid scintillation counting; assay type: cell-based
[12] = system: Trypanosoma brucei brucei; assay: Trypanostatic activity against Trypanosoma brucei brucei s427 by alamar blue fluorescent dye assay; assay type: functional; conditions: read-out: ED50 (the source's name)
[13] = system: Trypanosoma brucei brucei; assay: Trypanocidal activity against Trypanosoma brucei brucei s427 by alamar blue fluorescent dye assay; assay type: functional; conditions: read-out: ED50 (the source's name)
[14] = system: Leishmania major; assay: Leishmanistatic activity against Leishmania major promastigotes by alamar blue fluorescent dye assay; assay type: functional; conditions: read-out: ED50 (the source's name)
[15] = system: Leishmania major; assay: Leishmanicidal activity against Leishmania major promastigotes by alamar blue fluorescent dye assay; assay type: functional; conditions: read-out: ED50 (the source's name)
[16] = system: Leishmania mexicana; assay: Antiprotozoal activity against axenic Leishmania mexicana amastigotes by alamar blue fluorescent dye assay; assay type: functional, organism-based

Compound | IC50 [3] | IC50 [4] | IC50 [5] | IC50 [6] | further results
Nc1ncnc2c1ncn2[C@H]1C[C@H](O)[C@@H](CO)O1 [DEOXYADENOSINE] |  |  |  |  | inhibition [1]: inactive; Ki [2]: 0.23 µM
OC[C@H]1O[C@@H](n2cnc3c(N4CCCCC4)nc(N4CCCCC4)nc32)[C@H](O)[C@@H]1O | 87.2 µM | > 10 µM |  |  | 
COc1nc(NCc2cccc(I)c2)c2ncn([C@@H]3O[C@H](CO)[C@@H](O)[C@H]3O)c2n1 | 26.7 µM | > 10 µM | < 30 µM | < 30 µM | 
OC[C@H]1O[C@@H](n2cnc3c(NC4CCCC4)nc(NC4CC4)nc32)[C@H](O)[C@@H]1O | 1.43 µM | > 10 µM |  |  | IC50 [7]: > 500 µM
OC[C@H]1O[C@@H](n2cnc3c(Nc4ccccc4)nc(NC4CCCC4)nc32)[C@H](O)[C@@H]1O | 2.06 µM | 6.06 µM | < 30 µM | < 30 µM | IC50 [8]: 36.3 µM
COc1nc(NC2CCCC2)c2ncn([C@@H]3O[C@H](CO)[C@@H](O)[C@H]3O)c2n1 | 32.9 µM | > 10 µM | < 30 µM | < 30 µM | IC50 [8]: 51.6 µM
Nc1nc(N)nc(Nc2ccc([As]3SCC(CO)S3)cc2)n1 (stereo not given) [MELARSOPROL] | 0.0056 µM |  | < 30 µM | < 30 µM | 
OC[C@H]1O[C@@H](n2cnc3c(NC4CCCCC4)nc(NC4CCCC4)nc32)[C@H](O)[C@@H]1O | 0.71 µM | > 10 µM |  |  | IC50 [7]: > 500 µM
OC[C@H]1O[C@@H](n2cnc3c(NCc4cccc(I)c4)nc(NCCC4CNc5ccccc54)nc32)[C@H](O)[C@@H]1O (stereo not given in full) | 20 µM | > 10 µM | < 30 µM | < 30 µM | 
N=C(N)c1ccc(OCCCCCOc2ccc(C(=N)N)cc2)cc1 [PENTAMIDINE] |  |  |  |  | IC50 [9]: 3.52 µM
OC[C@H]1O[C@@H](n2cnc3c(NC4CCCC4)nc(NC4CCCCC4)nc32)[C@H](O)[C@@H]1O | 0.49 µM | 9.05 µM |  |  | IC50 [7]: 228 µM
OC[C@H]1O[C@@H](n2cnc3c(NC4CCCC4)nc(NCCc4cnc[nH]4)nc32)[C@H](O)[C@@H]1O | 37.8 µM | > 10 µM | < 30 µM | < 30 µM | 
N=C(N)c1ccc(/N=N/Nc2ccc(C(=N)N)cc2)cc1 [DIMINAZENE] |  |  |  |  | IC50 [10]: 0.107 µM
C[C@@H]1CC[C@H]2[C@@H](C)C(=O)O[C@@H]3O[C@@]4(C)CC[C@@H]1[C@]32OO4 [ARTEMISININ] |  | 0.2 µM |  |  | 
c1nc2nc(NC3CCCC3)nc(NC3CCCC3)c2[nH]1 |  |  |  |  | Ki [11]: 33.4 µM; EC50 [12]: 0.026 µM; EC50 [13]: 23.4 µM; EC50 [14]: 0.015 µM; EC50 [15]: 15.1 µM; IC50 [16]: 15.2 µM
OC[C@H]1O[C@@H](n2cnc3c(NC45CC6CC(CC(C6)C4)C5)nc(N4CCCC4)nc32)[C@H](O)[C@@H]1O | 34.1 µM | 6.2 µM |  |  | 
OC[C@H]1O[C@@H](n2cnc3c(NC4CCCC4)nc(NC4CCCCCC4)nc32)[C@H](O)[C@@H]1O | 3.06 µM | 6.79 µM |  |  | IC50 [7]: 167 µM
OC[C@H]1O[C@@H](n2cnc3c(NC4CCCCCC4)nc(NC4CCCCCC4)nc32)[C@H](O)[C@@H]1O | 29.8 µM | 4.91 µM |  |  | 
OC[C@H]1O[C@@H](n2cnc3c(NC4CCCC4)nc(NC4CCCC4)nc32)[C@H](O)[C@@H]1O | 0.4 µM | > 10 µM |  |  | IC50 [8]: 97.3 µM; IC50 [7]: > 500 µM; inhibition [1]: inactive; Ki [2]: 20 µM; EC50 [12]: 0.166 µM; EC50 [13]: 15.7 µM; EC50 [14]: 0.01 µM; EC50 [15]: 9.07 µM; IC50 [16]: 9.01 µM
OC[C@H]1O[C@@H](n2cnc3c(NCCC(c4ccccc4)c4ccccc4)nc(NCCC4CNc5ccccc54)nc32)[C@H](O)[C@@H]1O (stereo not given in full) | 25.1 µM | 1.83 µM | < 30 µM | < 30 µM | 
OC[C@H]1O[C@@H](n2cnc3c(NCc4cccc5ccccc45)nc(NCCC(c4ccccc4)c4ccccc4)nc32)[C@H](O)[C@@H]1O | 24.1 µM | 1.76 µM |  |  | 
OC[C@H]1O[C@@H](n2cnc3c(NCCC(c4ccccc4)c4ccccc4)nc(NCCOCc4ccccc4)nc32)[C@H](O)[C@@H]1O | 27.7 µM | 3.06 µM | < 30 µM | < 30 µM | 
OC[C@H]1O[C@@H](n2cnc3c(NC4CCCC4)nc(NCCOCc4ccccc4)nc32)[C@H](O)[C@@H]1O | 4.19 µM | > 10 µM | < 30 µM | < 30 µM | IC50 [8]: 78.8 µM

From ChEMBL document CHEMBL1137633, “2,N6-disubstituted adenosine analogs with antitrypanosomal and antimalarial activities” (Antimicrob Agents Chemother, 2007)
